Measurements reported in ChEMBL document CHEMBL1123365, “Synthesis and opioid antagonist potencies of naltrexamine bivalent ligands with conformationally restricted spacers” (1986).

Columns and labels:
Cavia porcellus [1] = organism: Cavia porcellus; assay: Compound was tested for its antagonistic activity with ethylketazocine (EK) activity on the electrically stimulated guinea pig ileal longitudinal muscle (GPI).; assay type: functional, Muscle tissue
Method in brief: (§1)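 Guinea pig ileal longitudinal muscle (GPI) strip. Ligand at 5 nM was preincubated with the tissue for 30 min, then an ethylketazocine (κ-selective) concentration-response curve was run. The IC50 ratio is the EK IC50 with antagonist over the control EK IC50 in the same GPI preparation. Relative potency is expressed against the monovalent reference ligand. Mean ± SE, n = 3.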

Cavia porcellus [2] = organism: Cavia porcellus; assay: Compound was tested for its antagonistic activity with morphine on the electrically stimulated guinea pig ileal longitudinal muscle (GPI).; assay type: functional, Muscle tissue
Method in brief: (§2)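 Guinea pig ileal longitudinal muscle (GPI) strip. Each ligand at 5 nM was incubated with the tissue for 30 min before a morphine (μ-selective) concentration-response curve was run. The IC50 ratio is the morphine IC50 with antagonist divided by the control IC50 in the same preparation. Relative potency is the ratio relative to the monovalent reference ligand. Mean ± SE of three determinations.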

[3] = Ratio of IC50 of compound in presence of ethylketazocine (EK) on the electrically stimulated guinea pig ileal longitudinal muscle (GPI) to that of IC50 of control value; assay type: functional; method in brief: as §1
[4] = Ratio of IC50 of compound in presence of morphine on the electrically stimulated guinea pig ileal longitudinal muscle (GPI) to that of IC50 of control value; assay type: functional; method in brief: as §2

## O=C(/C=C/C(=O)NC1CCC2(O)C3Cc4ccc(O)c5c4C2(CCN3CC2CC2)C1O5)NC1CCC2(O)C3Cc4ccc(O)c5c4C2(CCN3CC2CC2)C1O5 (stereo not given)
Cavia porcellus [1]
  Relative potency: 2.3
Cavia porcellus [2]
  Relative potency: 2.1
[3]
  Ratio: 3.4
[4]
  Ratio: 4.8

## O=C(/C=C/C(=O)NCC(=O)NCC(=O)NC1CCC2(O)C3Cc4ccc(O)c5c4C2(CCN3CC2CC2)C1O5)NCC(=O)NCC(=O)NC1CCC2(O)C3Cc4ccc(O)c5c4C2(CCN3CC2CC2)C1O5 (stereo not given)
Cavia porcellus [1]
  Relative potency: 13.1
Cavia porcellus [2]
  Relative potency: 43
[3]
  Ratio: 19.6
[4]
  Ratio: 100

## O=C(/C=C/C(=O)NCC(=O)NC1CCC2(O)C3Cc4ccc(O)c5c4C2(CCN3CC2CC2)C1O5)NCC(=O)NC1CCC2(O)C3Cc4ccc(O)c5c4C2(CCN3CC2CC2)C1O5 (stereo not given)
Cavia porcellus [2]
  Relative potency: 3.6
[3]
  Ratio: 6.6
[4]
  Ratio: 8.2

## O=C(/C=C/C(=O)NCC(=O)NCC(=O)NCC(=O)NCC(=O)NC1CCC2(O)C3Cc4ccc(O)c5c4C2(CCN3CC2CC2)C1O5)NCC(=O)NCC(=O)NCC(=O)NCC(=O)NC1CCC2(O)C3Cc4ccc(O)c5c4C2(CCN3CC2CC2)C1O5 (stereo not given)
Cavia porcellus [1]
  Relative potency: 2.2
Cavia porcellus [2]
  Relative potency: 9.9
[3]
  Ratio: 3.3
[4]
  Ratio: 22.7
